Here are results for one compound from ChEMBL document CHEMBL4270630.

As usually defined, the EC50 is the concentration giving half of the maximal effect. Broadly, the CC50 is the concentration giving 50% cytotoxicity. For orientation: inhibition means the drop in the measured response relative to a control, in per cent.

The structures appear in SMILES notation.

The subject of series [1] is Influenza A virus. Briefly: Antiviral activity against Influenza A virus A/PR/8/34(H1N1) infected in MDCK cells assessed as reduction in virus-induced cytopathic effect after 3 days by microscopic method. Format: functional, organism-based, A/Puerto Rico/8/1934(H1N1). As to conditions: Influenza A virus, A/Puerto Rico/8/1934(H1N1), MDCK, 72 h. The essentials: (§1)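 Semi-confluent MDCK cells were infected at an MOI of 0.0004 PFU/cell in Ultra-MDCK infection medium with 2 μg/mL TPCK-trypsin, together with compounds. After 3 days at 35 °C, CPE was scored by microscopy and confirmed by MTS formazan viability. EC50 is the concentration giving 50% inhibition of virus-induced CPE. Values are means of two to five independent tests.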

For series [2], the system named is Influenza A virus. The experiment in a line: Antiviral activity against Influenza A virus A/PR/8/34(H1N1) infected in MDCK cells after 3 days by MTS assay. Format: functional, organism-based, A/Puerto Rico/8/1934(H1N1). As to conditions: Influenza A virus, A/Puerto Rico/8/1934(H1N1), MDCK, 72 h. The essentials: as §1
On the technique in general: Formazan colour is commonly taken as a measure of viable cells.

Series [3] relates to Influenza A virus. The experiment in a line: Antiviral activity against Influenza A virus A/Virginia/ATCC3/2009(H1N1pdm) infected in MDCK cells assessed as reduction in virus-induced cytopathic effect after 3 days by microscopic method. As to conditions: 72 h. Type of series: functional, organism-based, Influenza A virus (A/Virginia/03/2009(H1N1)). The essentials:
as §1

Series [4] deals with Influenza A virus. The experiment in a line: Antiviral activity against Influenza A virus A/Virginia/ATCC3/2009(H1N1pdm) infected in MDCK cells after 3 days by MTS assay. Format: functional, organism-based, Influenza A virus (A/Virginia/03/2009(H1N1)). As to conditions: 72 h. The method in brief:
as §1

Series [5] concerns H3N2 subtype. Briefly: Antiviral activity against Influenza A virus A/HK/7/87(H3N2) infected in MDCK cells assessed as reduction in virus-induced cytopathic effect after 3 days by microscopic method. Format: functional, organism-based. Conditions: A/Hong Kong/7/1987(H3N2), 72 h. The method in brief: as §1
(In general: Cytopathic effects are the visible damage that an infection or toxin causes in cultured cells.)

Series [6] concerns H3N2 subtype. The experiment in a line: Antiviral activity against Influenza A virus A/HK/7/87(H3N2) infected in MDCK cells after 3 days by MTS assay. Format: functional, organism-based. As to conditions: A/Hong Kong/7/1987(H3N2), 72 h. The essentials:
as §1

Series [7] deals with Influenza B virus. Briefly: Antiviral activity against Influenza B virus B/Ned/537/05 infected in MDCK cells assessed as reduction in virus-induced cytopathic effect after 3 days by microscopic method. Type of series: functional, organism-based. As to conditions: B/Ned/537/05, MDCK, 72 h. The essentials: (§2)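 Semi-confluent MDCK cells were infected at an MOI of 0.0004 PFU/cell in Ultra-MDCK infection medium with 2 μg/mL TPCK-trypsin, together with compounds. After 3 days at 35 °C, CPE was scored by microscopy and confirmed by MTS formazan viability. Values are means of two to five independent tests.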

Series [8] relates to Influenza B virus. The experiment in a line: Antiviral activity against Influenza B virus B/Ned/537/05 infected in MDCK cells after 3 days by MTS assay. Format: functional, organism-based. Conditions: B/Ned/537/05, MDCK, 72 h. The essentials: as §2
For series [9], the system named is MDCK. Briefly: Cytotoxicity against MDCK cells assessed as reduction in cell viability after 3 days by MTS assay. As to conditions: dog, mdck, 72 h. Format: cell-based, Canis lupus familiaris.
The nature of series [10]: Cytotoxicity against MDCK cells assessed as alteration in cell morphology after 3 days by microscopic method. Conditions: dog. Type of series: cell-based, Canis lupus familiaris. The method in brief: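 Mock-infected MDCK cells were treated with compounds in parallel with the antiviral assay, 3 days at 35 °C. MCC is the concentration causing minimal change in cell morphology by microscopy. CC50 is the 50% cytotoxic concentration by MTS formazan viability assay.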

The test system of series [11] is Influenza A virus. The experiment in a line: Antiviral activity against Influenza A virus A/PR/8/34(H1N1) GFP-fused pseudotyped lentiviral particle expressing H1-HA/N1-NA infected in MDCK cells assessed as inhibition of pseudoparticle entry at 10 uM after 3 days by flow cytometry relative to control. Type of series: functional. As to conditions: A/Puerto Rico/8/1934(H1N1), 72 h. The method in brief: (§3)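 MDCK cells were seeded at 7500/well and one day later were exposed to compounds plus GFP lentiviral pseudoparticles bearing A/PR/8/34 H1-HA and N1-NA, with HA0 activated by trypsin. After 3 days the cells were trypsinized, fixed in paraformaldehyde and analysed for GFP by flow cytometry. Entry inhibition was taken as the reduction in GFP signal. Data are the mean ± SEM of four independent experiments.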
(In general: A flow cytometer gives signals particle by particle.)

Series [12] deals with Influenza A virus. Briefly: Antiviral activity against Influenza A virus A/PR/8/34(H1N1) GFP-fused pseudotyped lentiviral particle expressing H1-HA/N1-NA infected in MDCK cells assessed as inhibition of pseudoparticle entry at 2 uM after 3 days by flow cytometry relative to control. Type of series: functional. As to conditions: A/Puerto Rico/8/1934(H1N1), 72 h. The essentials:
as §3

In the case of `CCCCCCCCCCOCc1cn(CCOCCOCCOCCOCc2cn([C@H]3C(=O)N[C@@H]4Cc5ccc(c(Cl)c5)Oc5cc6cc(c5O)Oc5ccc(cc5Cl)[C@@H](O[C@@H]5O[C@H](CO)[C@@H](O)[C@H](O)[C@H]5NC(C)=O)[C@H]5NC(=O)[C@H](NC(O)[C@@H]6NC(=O)[C@@H](NC4=O)c4cc(O)cc(c4)Oc4cc3ccc4O)c3ccc(O)c(c3)-c3c(O)cc(O)cc3[C@H](C(=O)O)NC5=O)nn2)nn1` (some centres not stated), the EC50 was found to be 1600 nM in series [1]; 1500 nM in [2]; 1800 nM in series [3]; 1800 nM in series [4]; 1600 nM in series [5]; 1300 nM in series [6]. Further, the concentration for a half-maximal effect (EC50) in series [7] is over 100000 nM; in series [8] it was under 800 nM. In addition, in [9], the CC50 was at least 82000 nM. For the same compound, in [10], the MCC at 72 h was at least 20 µM. Also, the inhibition at 10 µM in series [11] was 92%. Also, the inhibition at 2 µM in [12] stood at 56%.
